How the values were obtained:
[1] = biological target: Kappa-type opioid receptor (Mus musculus) (UniProt P33534); test: Positive allosteric modulator activity in mouse kappa opioid receptor stably expressed in HEK293 cell membrane assessed as inhibition of forskolin induced cAMP production by measuring dyn A1-13 Emax incubated with dyn A1-13 alone measured after 30 mins by HTRF assay relative to control; assay type: functional, cell membranes; conditions: filed as positive allosteric modulator, dose 0.03 µM, time 60.0 min
Procedure, shortened: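 Stably transfected mouse KOR HEK293 cells were pretreated with modulator (0.03–10 μM) for 30 min at 37 °C. Dyn A1-13 or U50,488 plus forskolin (10 μM final) with IBMX were then added for a further 30 min at 37 °C. HTRF cAMP read at 665/620 nm. Normalised to the highest orthosteric agonist concentration; unconstrained three-parameter fit, slope 1; n = 4 (7 at 10 μM).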

[2] = biological target: T1, Kappa-type opioid receptor (Mus musculus, UniProt P33534); test: Positive allosteric modulator activity in mouse kappa opioid receptor stably expressed in HEK293 cell membrane assessed as inhibition of forskolin induced cAMP production by measuring dyn A1-13 EC50 incubated with dyn A1-13 alone measured after 30 mins by HTRF assay; assay type: functional, cell membranes
Procedure, shortened: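 HEK293 stably expressing mouse KOR (2000 cells/well), pretreated 30 min at 37 °C with T20K (0.03–10 μM) or none, then dyn A1–13 with 10 μM forskolin and 0.5 mM IBMX for 30 min at 37 °C. cAMP by HTRF (665/620 nm) after 1 h at room temperature. Triplicates; normalized to top dyn A1–13 concentration; three-parameter fit, slope 1.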

[3] = biological target: T1, Kappa-type opioid receptor; test: Agonist activity at mouse kappa opioid receptor […] assessed as beta-arrestin 2 recruitment using furimazine as a substrate preincubated for 5 mins followed by ligand addition measured for 35 mins by BRET assay; assay type: functional, HEK293, Cell membrane
[4] = biological target: T1, Kappa-type opioid receptor; test: Positive allosteric modulator activity in mouse kappa opioid receptor stably expressed in HEK293 cell membrane assessed as binding affinity of dyn A1-13 to orthosteric binding site incubated with dyn A1-13 alone for 90 mins by radioligand competition binding assay; assay type: cell membranes

Question: With CC[C@H](C)[C@H](NC(=O)[C@H](CCCNC(=N)N)NC(=O)[C@H](CCCNC(=N)N)NC(=O)[C@H](CC(C)C)NC(=O)[C@H](Cc1ccccc1)NC(=O)CNC(=O)CNC(=O)[C@@H](N)Cc1ccc(O)cc1)C(=O)N[C@@H](CCCNC(=N)N)C(=O)N1CCC[C@H]1C(=O)N[C@@H](CCCCN)C(=O)N[C@@H](CC(C)C)C(=O)N[C@@H](CCCCN)C(=O)O [ANALOG OF DYNORPHIN A] as the compound, how does the Emax [1] read?
Answer: 100%

Question: What about the EC50 [2] of the same compound?
Answer: 6.7 nM

Question: And the EC50 [3]?
Answer: 159 nM

Question: What about the Ki [4] of the same compound?
Answer: 0.3 nM

From ChEMBL document CHEMBL4831505, “Plant-Derived Cyclotides Modulate κ-Opioid Receptor Signaling” (J Nat Prod, 2021)
